Results reported in ChEMBL document CHEMBL1154198, “Chemical genetics of Plasmodium falciparum” (Nature, 2010).

How the values were obtained:
[1] = tested on: Plasmodium falciparum; assay: ST_JUDE: Plasmodium falciparum K1 EC50 (uM) as measured by SYBR green dye; format: functional, organism-based
[2] = tested on: Plasmodium falciparum; assay: ST_JUDE: Plasmodium falciparum 3D7 EC50 (uM) as measured by SYBR green dye; format: functional, organism-based
[3] = tested on: Plasmodium falciparum; assay: ST_JUDE: Cytotoxicity against Plasmodium falciparum D10 transfected with yeast DHOD; format: functional, organism-based
[4] = tested on: Plasmodium falciparum; assay: ST_JUDE: Cytotoxicity against Plasmodium falciparum 3D7; format: functional, organism-based
Procedure, shortened: (§1)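 Asexual P. falciparum grown in human erythrocytes, exposed to compounds for 72 h, and growth read as the DNA quantity in treated versus control cultures. Dose-response run at 12 concentrations from 10 μM to 5 nM.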

[5] = tested on: Plasmodium falciparum; assay: ST_JUDE: Cytotoxicity against Plasmodium falciparum W2; format: functional, organism-based
[6] = ST_JUDE: Cytotoxicity using luciferase to measure ATP as an indicator of the viability of human epithelial hepatocellular carcinoma cells (HepG2); format: toxicity, cell-based
[7] = tested on: Trypanosoma brucei; assay: ST_JUDE: Cytotoxicity using luciferase to measure ATP as an indicator of the viability of Trypanosoma brucei; format: functional, organism-based
[8] = tested on: Plasmodium falciparum; assay: ST_JUDE: Cytotoxicity against Plasmodium falciparum K1; format: functional, organism-based; procedure, shortened: as §1
[9] = tested on: Plasmodium falciparum; assay: ST_JUDE: Cytotoxicity against Plasmodium falciparum Dd2; format: functional, organism-based
[10] = tested on: Plasmodium falciparum; assay: ST_JUDE: Cytotoxicity against Plasmodium falciparum SB-A6; format: functional, organism-based
[11] = tested on: Toxoplasma gondii; assay: ST_JUDE: Growth inhibition of to Toxoplasma gondii, in human U-2OS cells, as measured by luciferase.; format: functional, organism-based; conditions: RH, U2OS
Procedure, shortened: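 T. gondii parasites engineered to express luciferase; drug sensitivity read by luminescence.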

[12] = ST_JUDE: Cytotoxicity using luciferase to measure ATP as an indicator of the viability of human foreskin fibroblast cells (BJ); format: toxicity, cell-based
[13] = ST_JUDE: Cytotoxicity using luciferase to measure ATP as an indicator of the viability of human Burkitt''s lymphoma lymphoblast cells (Raji); format: toxicity, cell-based
[14] = tested on: Leishmania major; assay: ST_JUDE: Cytotoxicity using Alamar Blue to measure viability of Leishmania major; format: functional, organism-based
Procedure, shortened: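 L. major promastigotes; drug susceptibility read with Alamar Blue.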

[15] = tested on: Plasmodium falciparum; assay: ST_JUDE: Cytotoxicity against Plasmodium falciparum V1/S; format: functional, organism-based
[16] = ST_JUDE: Cytotoxicity using luciferase to measure ATP as an indicator of the viability of human epithelial embryonic kidney cells (HEK293); format: toxicity, cell-based

Compound	EC50 [1]	EC50 [2]	EC50 [3]	EC50 [4]	EC50 [5]	EC50 [6]	EC50 [7]	EC50 [8]	EC50 [9]	EC50 [10]	EC50 [11]	EC50 [12]	EC50 [13]	EC50 [14]	EC50 [15]	EC50 [16]
CCOc1ccc(Nc2nc(NCc3ccccc3)c3ccccc3n2)cc1	1540 nM	1150 nM	1070 nM	1140 nM	> 10200 nM	4770 nM	5620 nM	1440 nM	651 nM	305 nM	> 21700 nM	8410 nM	8220 nM	8.8 nM	1070 nM	8670 nM
COc1ccc(C2CC(=O)C3=C(C2)NC(=O)CC3c2ccc(C(F)(F)F)cc2)cc1OC (stereo not drawn)	872 nM	599 nM	1110 nM	2150 nM	417 nM	> 47500 nM	> 45500 nM	1590 nM	894 nM	1090 nM	> 26000 nM	> 47500 nM	> 47500 nM	> 20300 nM	1190 nM	> 47500 nM
CO/C(O)=C1\C(C)=NC2=C(C(=O)CC(c3ccc(OC)c(OC)c3)C2)C1c1ccccc1C (stereo not drawn)	117 nM	424 nM	196 nM	309 nM	225 nM	> 41400 nM	17000 nM	220 nM	577 nM	176 nM	> 22700 nM	> 41400 nM	> 41400 nM	> 17700 nM	254 nM	> 41400 nM
O=C(c1ccccc1)N1CCN(c2ccccc2NC(=O)C(Cl)(Cl)Cl)CC1	877 nM	1450 nM	4190 nM	918 nM	> 8650 nM	> 33700 nM	26800 nM	838 nM	2770 nM	1340 nM	> 18400 nM	> 33700 nM	> 33700 nM	> 14400 nM	1110 nM	> 33700 nM
CCCCOc1ccc(N(C(C)=O)C2=C(N3CCCCC3)C(=O)c3ccccc3C2=O)cc1	489 nM	722 nM	62 nM	167 nM	483 nM	13700 nM	4910 nM	147 nM	382 nM	104 nM	> 15600 nM	> 28500 nM	6970 nM	> 12200 nM	120 nM	> 28500 nM
Cc1oc2c(c1C(=O)NCCC(C)C)C(=O)c1ccccc1C2=O	424 nM	7610 nM	842 nM	1230 nM	> 10900 nM	> 42500 nM	2380 nM	1170 nM	2340 nM	1120 nM	> 23300 nM	> 42500 nM	> 42500 nM	> 18200 nM	> 10900 nM	> 42500 nM
CCc1ccc(S(=O)(=O)NC2=C/C(=N\c3ccccc3)C(=O)c3ccccc32)cc1	472 nM	557 nM	373 nM	284 nM	484 nM	4290 nM	1460 nM	276 nM	575 nM	340 nM	> 16900 nM	5650 nM	2660 nM	> 13200 nM	404 nM	5210 nM
C/C=C/c1n(C)c2ccccc2[n+]1C	1380 nM	1500 nM	701 nM	916 nM	1900 nM	> 40200 nM	> 38600 nM	993 nM	1630 nM	1070 nM	> 22000 nM	> 40200 nM	> 40200 nM	> 17200 nM	1390 nM	> 40200 nM
C#CC[n+]1ccn2c(C)ccc2c1CC	1380 nM	> 15000 nM	> 12800 nM	1680 nM	3440 nM	> 49800 nM	> 47700 nM	1420 nM	1540 nM	2530 nM	> 27300 nM	> 49800 nM	40700 nM	> 21300 nM	> 12800 nM	> 49800 nM
CC(C)(C)NC(=O)c1cn(C2CCCCC2)cc(C(=O)NC2CCN(Cc3ccccc3)C2)c1=O (stereo not drawn)	4090 nM	658 nM	1520 nM	787 nM	2140 nM	> 28700 nM	19900 nM	1980 nM	507 nM	704 nM	> 15700 nM	> 28700 nM	> 28700 nM	> 12300 nM	4840 nM	> 28700 nM
CC(O)(c1ccc(Cl)cc1)C(CN1CCCCC1)c1ccccc1 (stereo not drawn)	267 nM	916 nM	5330 nM	2200 nM	7800 nM	> 50600 nM	24000 nM	652 nM	1260 nM	4240 nM	> 27700 nM	> 50600 nM	> 50600 nM	> 21600 nM	1310 nM	> 50600 nM
C=CCN1C=CC=C/C1=C\c1sc2ccccc2[n+]1CC	1440 nM	2310 nM	2920 nM	1290 nM	> 5540 nM	> 21600 nM	2670 nM	1890 nM	920 nM	1600 nM	> 11800 nM	> 21600 nM	2820 nM	12.2 nM	2000 nM	> 21600 nM
COc1ccccc1Cn1ccnc1SCC(=O)Nc1cc(C(F)(F)F)ccc1Cl	170 nM	119 nM	> 10000 nM	190 nM	2670 nM	> 39100 nM	12100 nM	252 nM	246 nM	> 10000 nM	> 21400 nM	> 39100 nM	> 39100 nM	> 16700 nM	288 nM	> 39100 nM
